Each structure is given as a SMILES string.

The nature of series [1]: Metabolic stability in human liver microsomes assessed as parent compound remaining in presence of NADPH by LC-MS/MS method. The format is ADME. Summed up:
(§1)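 Compound incubated with liver microsomes (human or mouse) plus NADPH at 37 °C. Loss of parent was followed by LC-MS-MS and reported as percent. Stability bands: low <40%, medium 40–60%, high >60%.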

Series [2] has as its target T1, C-X-C chemokine receptor type 3 (Homo sapiens, UniProt P49682).
T1 sequence (P49682 whole entry): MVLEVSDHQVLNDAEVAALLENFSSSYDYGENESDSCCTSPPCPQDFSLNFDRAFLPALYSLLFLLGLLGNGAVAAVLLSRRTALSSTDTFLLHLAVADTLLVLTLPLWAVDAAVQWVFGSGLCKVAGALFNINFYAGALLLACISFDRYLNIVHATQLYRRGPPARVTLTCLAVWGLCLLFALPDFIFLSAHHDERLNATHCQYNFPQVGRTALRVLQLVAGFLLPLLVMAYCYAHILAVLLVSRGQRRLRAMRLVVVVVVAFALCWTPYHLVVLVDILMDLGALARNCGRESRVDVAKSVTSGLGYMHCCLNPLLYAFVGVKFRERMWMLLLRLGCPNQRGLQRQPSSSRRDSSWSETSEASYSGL
As to the kind of experiment: Displacement of [125I]-CXCL10 from human recombinant CXCR3 transfected in Flp-In-CHO cell membranes after 60 mins by gamma counting method. On the technique in general: Loss of bound radioactivity is the signal in a displacement assay; it reports binding, not function.

The nature of series [3]: Metabolic stability in mouse liver microsomes assessed as parent compound remaining in presence of NADPH by LC-MS/MS method. Format: ADME. Summed up:
as §1
For orientation: Liver microsomes are vesicles of endoplasmic reticulum, rich in cytochrome P450 enzymes.

A short description of series [4]: Apparent permeability across human Caco2 cells after 2 hrs by LC-MS method. The format is ADME, cell-based. Particulars: Caco-2. Summed up:
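Caco-2 monolayers checked for integrity, then dosed alongside high- and low-permeability controls. Apical and basal samples taken at 2 h. Four transport conditions: A-B at pH 6.5/7.4 (0% or 0.5% BSA apical, 5% BSA basal), and A-B and B-A at pH 7.4/7.4 (0.5% BSA both sides). Compound quantified by LC/MS. Rapid transport defined as Papp >20 nm/s.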
A general note: Passage across Caco-2 layers is used to estimate intestinal permeability.

Usually IC50 stands for the concentration that gives 50% inhibition. Consider `COc1cc(CN(C)C(C)c2ccc3c(c2)CCO3)ccc1OCCN1C(=O)CN(C)C1=O` (configuration not stated), for which the values for the Stability in series [1] and in series [3] were 28% and 26%, respectively. In addition, the IC50 in series [2] was 202 nM.

With `COc1cc(CN(Cc2ccc3c(c2)CCO3)C(C)c2ccc3c(c2)CCO3)ccc1OCCN1C(=O)CCC1=O` (configuration not stated), the Stability turned out to be 28% in series [1] and 24% in series [3]. In addition, the IC50 in series [2] came out at 340 nM.

Consider `CCC(c1ccc2c(c1)CCO2)N(Cc1ccc(OCCN2C(=O)CCC2=O)c(OC)c1)CC(C)C` (configuration not stated), for which the Stability in series [1] and in series [3] was 19% throughout. For the same compound, the IC50 in series [2] came out at 38 nM.

For `COc1cc(CN(CC(C)O)C(C)c2ccc3c(c2)CCO3)ccc1OCCN1C(=O)CCC1=O` (configuration not stated), the Stability in series [1] is listed as 2%; in series [3], 0%. Besides, the IC50 in series [2] is 77 nM.

Broadly, the Papp is a coefficient for how fast a substance crosses the barrier. Consider `CCC(c1ccc2c(c1)CCO2)N(Cc1ccc(C(=O)O)cc1)Cc1ccc(OCCN2C(=O)CCC2=O)c(OC)c1` (configuration not stated), for which the Stability in series [1] stood at 60%; in series [3] it was 78%. The 50% inhibitory concentration (IC50) in series [2] was determined as 160 nM. In addition, in series [4], the Papp at 2 h came out at 1.46 ×10⁻⁶ cm/s.

With `COc1cc(CNC(CC(C)C)c2ccc3c(c2)CCO3)ccc1OCCN1C(=O)CCC1=O` (configuration not stated), the IC50 in series [2] worked out at 1800 nM.

`CCC(NCc1ccc(OCCN2C(=O)CCC2=O)c(OC)c1)c1ccc2c(c1)CCO2` (configuration not stated): the IC50 in series [2] was 1060 nM.

For `COc1cc(CN(C[C@H]2CC[C@H](C(=O)O)CC2)[C@H]2CCc3cc(Cl)ccc32)ccc1CCCN1C(=O)CCC1=O`, the values for the Stability in series [1] and in series [3] were 36% and 24%, respectively. In series [2], the half-inhibitory concentration (IC50) was 1000 nM. In addition, the Papp at 2 h in series [4] was found to be 16.5 ×10⁻⁶ cm/s.

For the compound `COc1cc(CN(Cc2ccc(C(=O)O)cc2)[C@H](C)c2ccc(Cl)cc2)ccc1OCCN1C(=O)CCC1=O`, the figures for the Stability in series [1] and in series [3] were 98% and 100%, respectively. Further, the IC50 in series [2] stood at 345 nM. Further, the Papp at 2 h in series [4] was determined as 3.7 ×10⁻⁶ cm/s.

Regarding `CC(c1ccc2c(c1)CCO2)N(C)Cc1ccc(OCCN2C(=O)CCC2=O)c(Cl)c1` (configuration not stated), the Stability in series [1] was determined as 14%; in series [3], 17%. In series [2], the IC50 is 187 nM.

Consider `CCCC(NCc1ccc(OCCN2C(=O)CCC2=O)c(OC)c1)c1ccc2c(c1)CCO2` (configuration not stated), for which the IC50 in series [2] worked out at 1200 nM.

Take `COc1cc(CN(CC(C)C)C(C)c2ccc3c(c2)CCO3)ccc1OCCN1C(=O)CCC1=O` (configuration not stated): the values for the Stability in series [1] and in series [3] were 2% and 9%, respectively. In addition, the IC50 in series [2] stood at 55 nM.

Take `Cc1cc(CN(C)C(C)c2ccc3c(c2)CCO3)ccc1OCCN1C(=O)CCC1=O` (configuration not stated): the Stability in series [1] worked out at 29%; in series [3], 19%. The IC50 in series [2] came out at 230 nM.

Take `COc1cc(CN(C)[C@H](C)c2ccc3c(c2)CCO3)ccc1OCCN1C(=O)CCC1=O`: in series [2], the IC50 came out at 790 nM.

On to `COc1cc(CN(Cc2ccncc2)C(C)c2ccc3c(c2)CCO3)ccc1OCCN1C(=O)CCC1=O` (configuration not stated), for which the Stability in series [1] was found to be 41%; in series [3] it was 42%. Also, in series [2], the IC50 was 130 nM.

Take `COc1cc(CN(C)C(C)c2ccc3c(c2)CCO3)ccc1OCCN1C(=O)CNC1=O` (configuration not stated): the Stability was 60% in series [1] and 55% in series [3]. Moreover, the IC50 in series [2] worked out at 240 nM.

In the case of `COc1cc(CN(C)C(CC(C)C)c2ccc3c(c2)CCO3)ccc1OCCN1C(=O)CCC1=O` (configuration not stated), the IC50 in series [2] amounted to 330 nM.

As for `COc1cc(CNC(C)c2ccc3c(c2)CCO3)ccc1OCCN1C(=O)CCC1=O` (configuration not stated), the Stability in series [1] amounted to 61%; in series [3], 62%. In addition, in series [2], the IC50 was determined as 607 nM.

Consider `COc1cc(CN(CC(C)=O)C(C)c2ccc3c(c2)CCO3)ccc1OCCN1C(=O)CCC1=O` (configuration not stated), for which the Stability in series [1] came to 2%; in series [3], 0%. In series [2], the IC50 came to 202 nM.

`COc1cc(CNC(c2ccc3c(c2)CCO3)C2CCCC2)ccc1OCCN1C(=O)CCC1=O` (configuration not stated): the IC50 in series [2] was 3260 nM.

Regarding `COc1cc(CN(CCO)C(C)c2ccc3c(c2)CCO3)ccc1OCCN1C(=O)CCC1=O` (configuration not stated), the Stability is 3% in series [1] and 4% in series [3]. Also, the IC50 in series [2] turned out to be 82 nM.

In the case of `COc1cc(CN(Cc2ccc(C(=O)O)cc2)C(c2ccc3c(c2)CCO3)C2CCCC2)ccc1OCCN1C(=O)CCC1=O` (configuration not stated), in series [1], the Stability is recorded as 52%. In addition, in series [2], the IC50 came out at 4200 nM.

`COc1cc(CN(CC23CCC(C(=O)O)(CC2)CC3)C(C)c2ccc3c(c2)CCO3)ccc1OCCN1C(=O)CCC1=O` (configuration not stated): the Stability in series [1] was 71%; in series [3], 79%. Also, in series [2], the IC50 worked out at 225 nM. In series [4], the Papp at 2 h is 6.56 ×10⁻⁶ cm/s.

As to `COc1cc(CN(C)[C@@H](C)c2ccc3c(c2)CCO3)ccc1OCCN1C(=O)CCC1=O`, in series [2], the IC50 was 154 nM.

For `COc1cc(CN(C[C@H]2CC[C@H](C(=O)OC)CC2)[C@H]2CCc3cc(Cl)ccc32)ccc1OCCN1C(=O)CCC1=O`, in series [2], the IC50 was 840 nM.

For the compound `COc1cc(CN(C[C@H]2CC[C@H](C(=O)O)CC2)[C@H]2CCc3cc(Cl)ccc32)ccc1SCCN1C(=O)CCC1=O`, the Stability amounted to 15% in series [1] and 3% in series [3]. Further, in series [4], the Papp at 2 h worked out at 7.24 ×10⁻⁶ cm/s.

As to `CCCC(c1ccc2c(c1)CCO2)N(C)Cc1ccc(OCCN2C(=O)CCC2=O)c(OC)c1` (configuration not stated), the Stability in series [1] turned out to be 9%; in series [3], 8%. Also, the IC50 in series [2] is 110 nM.

With `COc1cc(CN(C)C(C)c2ccc3c(c2)CCO3)ccc1NCCN1C(=O)CCC1=O` (configuration not stated), the IC50 in series [2] came to 443 nM.

With `COc1cc(CN(Cc2ccc(F)cc2)C(C)c2ccc3c(c2)CCO3)ccc1OCCN1C(=O)CCC1=O` (configuration not stated), the Stability was 24% in series [1] and 19% in series [3]. For the same compound, in series [2], the IC50 came to 97 nM.

For the compound `COc1cc(CN(Cc2cccnc2)C(C)c2ccc3c(c2)CCO3)ccc1OCCN1C(=O)CCC1=O` (configuration not stated), the Stability is 19% in series [1] and 29% in series [3]. Also, the IC50 in series [2] is 190 nM.

Turning to `COc1cc(CN(C)C(C)c2ccc3c(c2)CCO3)ccc1OCCN1C(=O)CSC1=O` (configuration not stated), the Stability in series [1] worked out at 4%; in series [3], 7%. In addition, in series [2], the IC50 was determined as 120 nM.

As for `COc1cc(CN(Cc2ccc3c(c2)CCO3)CC(C)C)ccc1OCCN1C(=O)CCC1=O`, the Stability was determined as 7% in series [1] and 11% in series [3]. The IC50 in series [2] came out at 70 nM.

With `COc1cc(CN(CCN)C(C)c2ccc3c(c2)CCO3)ccc1OCCN1C(=O)CCC1=O` (configuration not stated), the Stability in series [1] worked out at 48%; in series [3] it was 13%. In addition, in series [2], the IC50 was determined as 2200 nM.

In the case of `COc1cc(CNCc2ccc3c(c2)CCO3)ccc1OCCN1C(=O)CCC1=O`, the values for the Stability in series [1] and in series [3] were 61% and 67%, respectively. For the same compound, in series [2], the IC50 turned out to be 290 nM.

As to `COc1cc(CNC(C)(C)c2ccc3c(c2)CCO3)ccc1OCCN1C(=O)CCC1=O`, the IC50 in series [2] was determined as 780 nM.

In the case of `CCC(c1ccc2c(c1)CCO2)N(CC)Cc1ccc(OCCN2C(=O)CCC2=O)c(OC)c1` (configuration not stated), the Stability in series [1] and in series [3] was 5% in each case. The IC50 in series [2] amounted to 110 nM.

As to `COc1cc(CN(CC2CCCCC2)C(C)c2ccc3c(c2)CCO3)ccc1OCCN1C(=O)CCC1=O` (configuration not stated), the Stability in series [1] was found to be 35%; in series [3] it was 27%. Further, the IC50 in series [2] is 52 nM.

For the compound `COc1cc(CN(C[C@H]2CC[C@H](C(=O)O)CC2)[C@@H]2CCc3cc(Cl)ccc32)ccc1OCCN1C(=O)CCC1=O`, the Stability is on record as 54% in series [1] and 55% in series [3]. For the same compound, the Papp at 2 h in series [4] was 6.62 ×10⁻⁶ cm/s.
